Measurements from ChEMBL document CHEMBL1165950, “Design and synthesis of new potent anticancer pyrazoles with high FLT3 kinase inhibitory selectivity” (Bioorg Med Chem, 2010).

Columns and labels:
Type in all cases: functional
MDA-MB-468 = assay: Cytotoxicity against human MDA-MB-468 cells assessed as cell growth at 10 uM after 48 hrs by sulforhodamine B assay; details: MDA-MB-468, 48 h, read-out: Activity
NCI-H460 = assay: Cytotoxicity against human NCI-H460 cells assessed as cell growth at 0.001 uM after 48 hrs by sulforhodamine B assay; details: NCI-H460, 48 h, read-out: Activity
SW-620 [1] = assay: Cytotoxicity against human SW620 cells assessed as cell growth at 0.01 uM after 48 hrs by sulforhodamine B assay; details: SW-620, 48 h, read-out: Activity
COLO 205 = assay: Cytotoxicity against human COLO205 cells assessed as cell growth at 10 uM after 48 hrs by sulforhodamine B assay; details: COLO 205, 48 h, read-out: Activity
KM12 = assay: Cytotoxicity against human KM12 cells assessed as cell growth at 0.01 uM after 48 hrs by sulforhodamine B assay; details: KM12, 48 h, read-out: Activity
SF-268 [2] = assay: Cytotoxicity against human SF268 cells assessed as cell growth at 0.001 uM after 48 hrs by sulforhodamine B assay; details: SF-268, 48 h, read-out: Activity
SK-MEL-2 = assay: Cytotoxicity against human SK-MEL-2 cells assessed as cell growth at 0.01 uM after 48 hrs by sulforhodamine B assay; details: SK-MEL-2, 48 h, read-out: Activity
SW-620 [3] = assay: Cytotoxicity against human SW620 cells assessed as cell growth at 100 nM after 48 hrs by sulforhodamine B assay; details: SW-620, 48 h, read-out: Activity
NCI-H23 = assay: Cytotoxicity against human NCI-H23 cells assessed as cell growth at 0.01 uM after 48 hrs by sulforhodamine B assay; details: NCI-H23, 48 h, read-out: Activity
CAKI-1 = assay: Cytotoxicity against human Caki1 cells assessed as cell growth at 10 uM; details: read-out: Activity
How it was run: (§1)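 Single-dose NCI-60 screen at 10 µM. Cells were grown in RPMI 1640 with 5% FBS and 2 mM L-glutamine, then treated for 48 h at 37 °C. Protein was measured by SRB staining with absorbance at 515 nm. Percentage growth was recorded, and inhibition percentage was calculated as 100 minus growth percentage.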

HT-29 = assay: Growth inhibition of human HT-29 cells after 48 hrs by sulforhodamine B assay; details: HT-29, 48 h; for CC50: read-out: LC50 (the source's name)
How it was run: (§2)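 NCI 60-cell screen, five-dose mode. Cells grown in RPMI 1640 with 5% FBS and 2 mM L-glutamine and plated at 5000-40,000 cells/well according to doubling time. After 24 h preincubation, a Tz plate was TCA-fixed. Five concentrations (10-fold or 1/2 log dilutions) were applied for 48 h at 37 °C. SRB staining read at 515 nm. IC50 taken from [(Ti-Tz)/(C-Tz)]×100 = 50.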

SNB-19 = assay: Cytotoxicity against human SNB19 cells assessed as cell growth at 100 nM after 48 hrs by sulforhodamine B assay; details: SNB-19, 48 h, read-out: Activity
ACHN = assay: Cytotoxicity against human ACHN cells assessed as cell growth at 0.001 uM after 48 hrs by sulforhodamine B assay; details: read-out: Activity
How it was run: (§3)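 NCI-60 five-dose screen. Cells were grown in RPMI 1640 with 5% FBS and 2 mM L-glutamine, plated at 5000–40,000 cells/well and preincubated for 24 h. Time-zero plates were TCA-fixed. DMSO-solubilized drug was added at five concentrations (10-fold or ½-log serial dilutions) for 48 h at 37 °C, 5% CO2. Cells were TCA-fixed, stained with 0.4% SRB and read at 515 nm. Percent growth used time-zero, control and test absorbances.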

Malme-3M = assay: Cytotoxicity against human MALME-3M cells assessed as cell growth at 1 uM after 48 hrs by sulforhodamine B assay; details: read-out: Activity
MOLT-4 = assay: Cytotoxicity against human MOLT4 cells assessed as cell growth at 0.001 uM after 48 hrs by sulforhodamine B assay; details: MOLT-4, 48 h, read-out: Activity
786-0 = assay: Cytotoxicity against human 786-0 cells assessed as cell growth at 0.001 uM after 48 hrs by sulforhodamine B assay; details: 786-0, 48 h, read-out: Activity; how it was run: as §3
TK-10 = assay: Cytotoxicity against human TK10 cells assessed as cell growth at 0.001 uM after 48 hrs by sulforhodamine B assay; details: TK-10, 48 h, read-out: Activity
K562 = assay: Cytotoxicity against human K562 cells assessed as cell growth at 1 uM after 48 hrs by sulforhodamine B assay; details: K562, 48 h, read-out: Activity
SK-OV-3 = assay: Cytotoxicity against human SKOV3 cells assessed as cell growth at 0.01 uM after 48 hrs by sulforhodamine B assay; details: SK-OV-3, 48 h, read-out: Activity
[4] = Growth inhibition of human NCI60 cells at 10 uM after 48 hrs by sulforhodamine B assay relative to control; details: NCI60, 48 h, read-out: GI
How it was run: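 Single-dose NCI screen at 10 µM across the 60-line panel, 48 h exposure at 37 °C after a 24 h preincubation. Adherent cells were fixed with cold TCA and stained with 0.4% SRB, and absorbance was read at 515 nm. Inhibition % was taken as 100 minus growth %, and the mean across all lines was reported.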

IGROV-1 = assay: Cytotoxicity against human IGROV1 cells assessed as cell growth at 10 uM; details: read-out: Activity; how it was run: as §1
SF-268 [5] = assay: Growth inhibition of human SF268 cells after 48 hrs by sulforhodamine B assay; details: SF-268, 48 h; for CC50: read-out: LC50 (the source's name); how it was run: as §2
SN12C = assay: Cytotoxicity against human SN12C cells assessed as cell growth at 0.001 uM after 48 hrs by sulforhodamine B assay; details: read-out: Activity
MDA-MB-435 = assay: Cytotoxicity against human MDA-MB-435 cells assessed as cell growth at 0.001 uM after 48 hrs by sulforhodamine B assay; details: MDA-MB-435, 48 h, read-out: Activity
DU-145 = assay: Cytotoxicity against human DU145 cells assessed as cell growth at 10 uM after 48 hrs by sulforhodamine B assay; details: DU-145, 48 h, read-out: Activity
OVCAR-4 = assay: Cytotoxicity against human OVCAR4 cells assessed as cell growth at 1 uM after 48 hrs by sulforhodamine B assay; details: OVCAR-4, 48 h, read-out: Activity
SF-295 = assay: Cytotoxicity against human SF295 cells assessed as cell growth at 1 uM after 48 hrs by sulforhodamine B assay; details: SF-295, 48 h, read-out: Activity
LOX IMVI = assay: Cytotoxicity against human LOXIMVI cells assessed as cell growth at 100 nM after 48 hrs by sulforhodamine B assay; details: read-out: Activity
A549 = assay: Cytotoxicity against human A549 cells assessed as cell growth at 1 uM after 48 hrs by sulforhodamine B assay; details: A549, 48 h, read-out: Activity; how it was run: as §3

| SMILES | growth at 10 µM (MDA-MB-468) | growth at 0.001 µM (NCI-H460) | growth at 0.01 µM (SW-620 [1]) | growth at 10 µM (COLO 205) | growth at 0.01 µM (KM12) | growth at 0.001 µM (SF-268 [2]) | growth at 0.01 µM (SK-MEL-2) | growth at 0.1 µM (SW-620 [3]) | growth at 0.01 µM (NCI-H23) | growth at 10 µM (CAKI-1) | GI50 (HT-29) | TGI (HT-29) | CC50 (HT-29) | growth at 0.1 µM (SNB-19) | growth at 0.001 µM (ACHN) | growth at 1 µM (Malme-3M) | growth at 0.001 µM (MOLT-4) | growth at 0.001 µM (786-0) | growth at 0.001 µM (TK-10) | growth at 1 µM (K562) | other results |
| --- | --- | --- | --- | --- | --- | --- | --- | --- | --- | --- | --- | --- | --- | --- | --- | --- | --- | --- | --- | --- | --- |
| COc1cc(C)cc(-c2nn(CC#N)cc2-c2ccnc(-c3ccc(N(C)C)cc3)c2)c1 | -63% | 103% | 90% | -61% | 89% | 103% | 116% | 14% | 97% | 13.9% | 481 nM | 2.88 µM | 37.2 µM | 35% | 95% | 61% | 102% | 101% | 109% | 4% | growth at 0.01 µM (SK-OV-3): 102%; inhibition of growth at 10 µM [4]: 92.3%; growth at 10 µM (IGROV-1): 13.1%; GI50 (SF-268 [5]): 0.478 µM; TGI (SF-268 [5]): 8.9 µM; CC50 (SF-268 [5]): > 100 µM; growth at 0.001 µM (SN12C): 100%; growth at 0.001 µM (MDA-MB-435): 103%; growth at 10 µM (DU-145): -48%; growth at 1 µM (OVCAR-4): 21%; growth at 1 µM (SF-295): -7%; growth at 0.1 µM (LOX IMVI): 39%; growth at 1 µM (A549): 14% |
| COc1cc(C)cc(-c2c(-c3ccnc(-c4ccc(C(C)=O)cc4)c3)cnn2CC#N)c1 | -55% | 104% | 88% | -67% | 97% | 97% | 90% | 71% | 95% | 70.4% | 3210 nM | > 100 µM | > 100 µM | 99% | 100% | 36% | 102% | 102% | 103% | 4% | growth at 0.01 µM (SK-OV-3): 98%; inhibition of growth at 10 µM [4]: 33.4%; growth at 10 µM (IGROV-1): 98.5%; GI50 (SF-268 [5]): 3.14 µM; TGI (SF-268 [5]): > 100 µM; CC50 (SF-268 [5]): > 100 µM; growth at 0.001 µM (SN12C): 94%; growth at 0.001 µM (MDA-MB-435): 100%; growth at 10 µM (DU-145): 15%; growth at 1 µM (OVCAR-4): 27%; growth at 1 µM (SF-295): 39%; growth at 0.1 µM (LOX IMVI): 85%; growth at 1 µM (A549): 25% |
| COc1cc(C)cc(-c2nn(CC#N)cc2-c2ccc(-c3cccc(C(C)=O)c3)nc2)c1 | -53% | 104% | 91% | -62% | 96% | 99% | 89% | 56% | 91% | 17.8% | 3280 nM | 18.7 µM | > 100 µM | 99% | 93% | 38% | 97% | 97% | 99% | 5% | growth at 0.01 µM (SK-OV-3): 101%; inhibition of growth at 10 µM [4]: 78.7%; growth at 10 µM (IGROV-1): 34.6%; GI50 (SF-268 [5]): 4.07 µM; TGI (SF-268 [5]): 81.4 µM; CC50 (SF-268 [5]): > 100 µM; growth at 0.001 µM (SN12C): 92%; growth at 0.001 µM (MDA-MB-435): 101%; growth at 10 µM (DU-145): -48%; growth at 1 µM (OVCAR-4): 19%; growth at 1 µM (SF-295): 16%; growth at 0.1 µM (LOX IMVI): 82%; growth at 1 µM (A549): 21% |
| Cc1cc(O)cc(-c2nn(CC#N)cc2-c2ccnc(-c3ccc(Oc4ccccc4)cc3)c2)c1 | -88% | 100% | 88% | -96% | 94% | 88% | 99% | 92% | 93% | 58.8% | 1830 nM | 3.84 µM | 8.06 µM | 94% | 98% | -75% | 99% | 98% | 91% | -13% | growth at 0.01 µM (SK-OV-3): 98%; inhibition of growth at 10 µM [4]: 46.6%; growth at 10 µM (IGROV-1): 72.2%; GI50 (SF-268 [5]): 3.96 µM; TGI (SF-268 [5]): 15.5 µM; CC50 (SF-268 [5]): 41.4 µM; growth at 0.001 µM (SN12C): 94%; growth at 0.001 µM (MDA-MB-435): 103%; growth at 10 µM (DU-145): -100%; growth at 1 µM (OVCAR-4): 21%; growth at 1 µM (SF-295): 30%; growth at 0.1 µM (LOX IMVI): 103%; growth at 1 µM (A549): -37% |
